Legend:
[1] = biological target: T1, 5-hydroxytryptamine receptor 1A (Rattus norvegicus, UniProt P19327); assay: Binding affinity for 5-hydroxytryptamine 1A receptor in rat brain tissue using [3H]8-OH-DPAT as radioligand; type: tissue-based
T1 sequence (P19327 whole entry): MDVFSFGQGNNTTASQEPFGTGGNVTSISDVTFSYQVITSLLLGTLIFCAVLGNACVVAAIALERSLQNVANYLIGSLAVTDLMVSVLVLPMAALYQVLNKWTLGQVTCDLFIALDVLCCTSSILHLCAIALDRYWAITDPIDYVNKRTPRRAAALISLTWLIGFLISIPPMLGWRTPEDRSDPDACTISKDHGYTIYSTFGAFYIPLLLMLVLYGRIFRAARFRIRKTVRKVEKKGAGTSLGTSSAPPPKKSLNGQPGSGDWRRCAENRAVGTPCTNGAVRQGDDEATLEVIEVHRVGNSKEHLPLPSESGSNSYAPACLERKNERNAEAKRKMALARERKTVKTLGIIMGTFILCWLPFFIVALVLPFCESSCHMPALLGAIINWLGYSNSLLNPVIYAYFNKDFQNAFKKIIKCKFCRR
How it was run: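 Membranes from male Sprague–Dawley rat cortex plus hippocampus, homogenized in 50 mM Tris-HCl with 4.0 mM CaCl2 and 5.7 mM ascorbic acid, pH 7.5, and preincubated 10 min at 37 °C with 10 μM pargyline. Assay used 5 mg/mL tissue and 2 nM [3H]-8-OH-DPAT, 10 min at 37 °C. Nonspecific binding was defined with 10 μM 5-HT. Bound ligand was separated on GF/B filters and counted; data were fitted by nonlinear regression.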

Rattus norvegicus [2] = assay: Cage leaving response was studied in rats after subcutaneous administration of 32 uM/Kg of compound; 0/5; type: functional
Rattus norvegicus [3] = assay: Change in body temperature in rats after subcutaneous administration; type: functional
How it was run: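 Rectal temperature was taken with an electrical thermometer, probe inserted 3.5 cm, before and 30 min after sc injection in 0.9% NaCl. Values are the change from the preinjection reading, analysed by Tukey HSD versus saline-treated rats. Male Sprague–Dawley rats, 260–310 g.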

Rattus norvegicus [4] = organism: Rattus norvegicus; assay: 5-HIAA (5-Hydroxyindoleacetic acid) content of rat hippocampus reflecting 5-HT metabolism and turnover; type: functional; design: concentration or dose not given beside the values
How it was run: (§1)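 Male Sprague–Dawley rats (260–310 g) received compound sc in 0.9% NaCl; saline controls. Rats were decapitated 35–45 min post-injection, and hippocampus and striatum were dissected and frozen. Tissue was homogenized in 0.1 M perchloric acid with α-methyl-5-hydroxytryptophan as internal standard, centrifuged and filtered, then analysed by HPLC-EC at 0.85 V (mobile phase pH 2.69, 35 °C). Values are percent of control, mean ± SEM.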

Rattus norvegicus [5] = organism: Rattus norvegicus; assay: 5-HT content of rat hippocampus reflecting 5-HT metabolism and turnover; type: functional; design: concentration or dose not given beside the values; how it was run: as §1
Rattus norvegicus [6] = organism: Rattus norvegicus; assay: DA (dopamine) content of rat striatum reflecting DA metabolism and turnover; type: functional; how it was run: as §1
Rattus norvegicus [7] = organism: Rattus norvegicus; assay: DOPAC (3,4-dihydroxyphenylacetic acid) content of rat striatum reflecting DA metabolism and turnover; type: functional; design: concentration or dose not given beside the values; how it was run: as §1
Rattus norvegicus [8] = organism: Rattus norvegicus; assay: HVA (Homovanillic acid)content of rat striatum reflecting DA metabolism and turnover; type: functional; design: concentration or dose not given beside the values
Rattus norvegicus [9] = assay: Flat body posture behavior was studied in rats after subcutaneous administration of 32 uM/Kg of compound; 5/5; type: functional
Rattus norvegicus [10] = assay: Forepaw treading (FPT) behavior was studied in rats after subcutaneous administration of 32 uM/Kg of compound; 5/5; type: functional
Rattus norvegicus [11] = organism: Rattus norvegicus; assay: Ratio of serotonin turnover (5HIAA to 5-HT) in rat brain hippocampus compared to control; type: functional; how it was run: as §1
Rattus norvegicus [12] = organism: Rattus norvegicus; assay: Ratio of turnover (DOPAC to DA) in rat brain striatum compared to control.; type: functional; how it was run: as §1
Rattus norvegicus [13] = assay: Cage leaving response was studied in rats after subcutaneous administration of 32 uM/Kg of compound; 3/5; type: functional
Rattus norvegicus [14] = assay: Flat body posture behavior was studied in rats after subcutaneous administration of 32 uM/Kg of compound; 0/5; type: functional
Rattus norvegicus [15] = assay: Forepaw treading (FPT) behavior was studied in rats after subcutaneous administration of 32 uM/Kg of compound; 0/5; type: functional
Rattus norvegicus [16] = assay: Cage leaving response was studied in rats after subcutaneous administration of 32 uM/Kg of compound; 4/5; type: functional
D(2) dopamine receptor = D(2) dopamine receptor (Homo sapiens, UniProt P14416); assay: In vitro binding affinity towards human Dopamine receptor D2A was determined in mouse fibroblast LtK cells using [3H]raclopride; type: cell-based
How it was run: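 Membranes from Ltk− mouse fibroblasts stably expressing human D2A receptors, at 80–100 pM receptor. Buffer was 50 mM Tris-HCl, 120 mM NaCl, 5 mM KCl, 1.5 mM CaCl2, 4 mM MgCl2, 1 mM EDTA, pH 7.4. Incubation with [3H]raclopride was 60 min at 22 °C, in duplicate, with 1 μM (+)-butaclamol for nonspecific binding. Bound ligand was separated on GF/B filters; data were fitted by nonlinear regression.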

Rattus norvegicus [17] = assay: Cage leaving response was studied in rats after subcutaneous administration of 32 uM/Kg of compound; 3/4; type: functional
Rattus norvegicus [18] = assay: Flat body posture behavior was studied in rats after subcutaneous administration of 32 uM/Kg of compound; 0/4; type: functional
How it was run: (§2)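 Test compounds were given at 32 μmol/kg and the reference 5-HT1A agonist at 1 μmol/kg. Flat body posture, forepaw treading and hind limb abduction were each scored as absent or present. Values are animals showing the behavior out of animals tested, analysed by Fisher's exact test. Male Sprague–Dawley rats, 260–310 g.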

Rattus norvegicus [19] = assay: Forepaw treading (FPT) behavior was studied in rats after subcutaneous administration of 32 uM/Kg of compound; 0/4; type: functional; how it was run: as §2
Rattus norvegicus [20] = assay: Cage leaving response was studied in rats after subcutaneous administration of 32 uM/Kg of compound; 2/4; type: functional

Chain of D(2) dopamine receptor (P14416 whole entry): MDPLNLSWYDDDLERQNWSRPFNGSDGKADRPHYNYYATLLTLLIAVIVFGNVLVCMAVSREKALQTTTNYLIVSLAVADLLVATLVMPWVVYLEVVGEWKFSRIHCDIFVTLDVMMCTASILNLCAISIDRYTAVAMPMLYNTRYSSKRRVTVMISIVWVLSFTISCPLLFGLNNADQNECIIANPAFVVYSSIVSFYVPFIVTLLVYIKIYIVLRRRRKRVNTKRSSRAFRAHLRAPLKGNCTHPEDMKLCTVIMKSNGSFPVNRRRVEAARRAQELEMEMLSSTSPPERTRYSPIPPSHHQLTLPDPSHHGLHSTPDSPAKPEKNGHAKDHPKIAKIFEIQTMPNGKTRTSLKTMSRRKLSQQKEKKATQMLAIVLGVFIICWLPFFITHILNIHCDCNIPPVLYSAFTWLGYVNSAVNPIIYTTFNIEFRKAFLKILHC

SMILES | Ki [1] | Change of body temperature (Rattus norvegicus [3]) | Control (Rattus norvegicus [4]) | Control (Rattus norvegicus [5]) | Control (Rattus norvegicus [6]) | Control (Rattus norvegicus [7]) | Control (Rattus norvegicus [8]) | Ratio (Rattus norvegicus [11]) | Ratio (Rattus norvegicus [12]) | FBP (Rattus norvegicus [14]) | FPT (Rattus norvegicus [15]) | Cage leaving (Rattus norvegicus [16]) | FBP (Rattus norvegicus [18]) | FPT (Rattus norvegicus [19]) | further results
CCCN(CCC)[C@@H]1CCc2cccc(C(=O)NC(C)C)c2[C@@H]1C | 38 nM | -2.5 °C | 66% | 123% | 99% | 74% | 94% | 54 | 76 | – | – | – | – | – | Cage leaving (Rattus norvegicus [2]): 0; FBP (Rattus norvegicus [9]): 5; FPT (Rattus norvegicus [10]): 5
CCCN(CCC)[C@H]1CCc2cccc(OS(=O)(=O)C(F)(F)F)c2[C@H]1C | 236 nM | 0.1 °C | 91% | 97% | 107% | 107% | 99% | 80 | 99 | 0 | 0 | – | – | – | Cage leaving (Rattus norvegicus [13]): 3
CCCN(C(C)C)[C@H]1CCc2cccc(O)c2[C@H]1C | – | -0.1 °C | 79% | 97% | 110% | 86% | 100% | 80 | 77 | 0 | 0 | 4 | – | – | –
CCCN(C(C)C)[C@@H]1CCc2cccc(O)c2[C@@H]1C | 81 nM | -0.3 °C | 93% | 96% | 74% | 116% | 225% | 97 | 155 | 0 | 0 | 4 | – | – | Ki (D(2) dopamine receptor): 614 nM
CCCN(CCC)[C@H]1CCc2cccc(C(=O)c3ccccc3)c2[C@H]1C | – | 0 °C | 114% | 93% | 102% | 112% | 97% | 123 | 109 | 0 | 0 | 4 | – | – | –
CCCN(CCC)[C@@H]1CCc2cccc(C(C)=O)c2[C@@H]1C | 0.56 nM | -1.7 °C | 96% | 99% | 95% | 192% | 203% | 97 | 200 | – | – | – | – | – | Ki (D(2) dopamine receptor): 40 nM; Cage leaving (Rattus norvegicus [2]): 0; FBP (Rattus norvegicus [9]): 5; FPT (Rattus norvegicus [10]): 5
CCCN(CCC)[C@@H]1CCc2cccc(OS(=O)(=O)C(F)(F)F)c2[C@@H]1C | 6.7 nM | 0 °C | 87% | 105% | 108% | 105% | 102% | 82 | 97 | 0 | 0 | 4 | – | – | Ki (D(2) dopamine receptor): 124 nM
CCCN(CCC)[C@H]1CCc2cccc(-c3ccco3)c2[C@H]1C | 44 nM | 0.1 °C | 121% | 108% | 103% | 102% | 109% | 107 | 98 | – | – | – | 0 | 0 | Cage leaving (Rattus norvegicus [17]): 3
CCCN(C(C)C)[C@@H]1CCc2cccc(OC)c2[C@@H]1C | 116 nM | 0.1 °C | 104% | 86% | 99% | 102% | 105% | 116 | 102 | – | – | – | 0 | 0 | Cage leaving (Rattus norvegicus [20]): 2
CCCN(CCC)[C@H]1CCc2cccc(C(C)=O)c2[C@H]1C | 138 nM | 0.1 °C | 93% | 99% | 95% | 130% | 93% | 93 | 110 | – | – | – | 0 | 0 | Cage leaving (Rattus norvegicus [17]): 3
CCCN(C(C)C)[C@H]1CCc2cccc(OC)c2[C@H]1C | 1420 nM | 0 °C | 110% | 87% | 103% | 96% | 90% | 124 | 94 | – | – | – | 0 | 0 | Cage leaving (Rattus norvegicus [20]): 2
CCCN(CCC)[C@H]1CCc2cccc(O)c2[C@H]1C | – | -0.3 °C | 104% | 109% | 107% | 118% | 96% | 95 | 112 | – | – | – | 0 | 0 | Cage leaving (Rattus norvegicus [20]): 2
CCCN(CCC)[C@@H]1CCc2cccc(C(=O)OC)c2[C@@H]1C | – | -2.7 °C | 78% | 122% | 112% | 167% | 194% | 64 | 152 | – | – | – | – | – | Ki (D(2) dopamine receptor): 58.8 nM; Cage leaving (Rattus norvegicus [2]): 0; FBP (Rattus norvegicus [9]): 5; FPT (Rattus norvegicus [10]): 5
CCCN(CCC)[C@@H]1CCc2cccc(C(=O)c3ccccc3)c2[C@@H]1C | 2.6 nM | 0.1 °C | 92% | 101% | 105% | 117% | 111% | 89 | 110 | 0 | 0 | 4 | – | – | –
CCCN(CCC)[C@H]1CCc2cccc(C(=O)NC(C)C)c2[C@H]1C | > 1000 nM | 0 °C | 97% | 104% | 82% | 59% | 76% | 92 | 74 | 0 | 0 | 4 | – | – | –
CCCN(CCC)[C@H]1CCc2ccccc2[C@H]1C | > 1000 nM | 0.1 °C | 112% | 107% | 113% | 92% | 111% | 104 | 81 | 0 | 0 | – | – | – | Cage leaving (Rattus norvegicus [13]): 3
CCCN(CCC)[C@@H]1CCc2cccc(-c3ccco3)c2[C@@H]1C | > 1000 nM | 0.1 °C | 111% | 110% | 91% | 116% | 107% | 101 | 128 | – | – | – | 0 | 0 | Cage leaving (Rattus norvegicus [17]): 3
